Results on 4 compounds are retold here after ChEMBL document CHEMBL3085657, “Preparation and in vitro photodynamic activities of folate-conjugated distyryl boron dipyrromethene based photosensitizers” (J Med Chem, 2013).

The structures appear in SMILES notation.

In series [1] the test system is MCF7. The experiment in a line: Photocytotoxicity against human MCF7 cells expressing low level of folate receptor assessed as cell viability incubated for 24 hrs followed by halogen light illumination measured after 20 mins by MTT assay. The format is functional, cell-based. In outline:
(§1)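 Cells seeded at about 1 × 10^4 (KB) or 2 × 10^4 (MCF-7) per well, grown overnight, then exposed to serial dilutions in folic acid free RPMI 1640. Dilutions came from 1.6 mM DMF stocks taken to 80 μM with aqueous Tween 80. After PBS rinse and fresh medium, cells were illuminated (halogen lamp, λ > 610 nm, 40 mW cm−2, 20 min, 48 J cm−2) and kept overnight at 37 °C. Read by MTT (3 h) with SDS/isopropanol solubilisation and A540. Viability is relative to wells without compound; three experiments in quadruplicate, mean ± SEM.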
(Tetrazolium dyes change colour on reduction, which living cells bring about.)

Series [2] in a line: Cellular uptake in endoplasmic reticulum of human KB cells overexpressing folate receptor at 1 uM after 24 hrs by ER-tracker green based-confocal microscopic analysis. It is filed as ADME, cell-based. In outline: (§2)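 KB cells (about 1 × 10^5 on coverslips, overnight at 37 °C, 5% CO2) given conjugate at 1 μM in folic acid free medium for 24 h. Then 15 min with Lyso-Tracker Green DND 26 (4.0 μM in medium), Mito-Tracker Green FM (0.2 μM in medium) or ER-Tracker Green (1.0 μM in PBS). PBS rinse; confocal imaging with 488 nm argon and 633 nm He-Ne lasers.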

A short description of series [3]: Induction of singlet oxygen formation in DMF assessed as photodegradation of DPBF at 4 uM. The format is physicochemical. The procedure, abridged:
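Singlet oxygen generation measured in DMF with 1,3-diphenylisobenzofuran as scavenger. Scavenger photodegradation followed as the fall in absorbance at 415 nm over time, with ZnPc as the reference.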

Series [4] relates to MCF7. The experiment in a line: Cytotoxicity against human MCF7 cells expressing low level of folate receptor assessed as cell viability at 80 uM after 24 hrs by MTT assay in absence of halogen light. Particulars: mcf7, 24 h; call rule not given here. The format is cell-based.
The nature of series [5]: Cellular uptake in lysosome of human KB cells overexpressing folate receptor at 1 uM after 24 hrs by lyso-tracker DND 26-based confocal microscopic analysis. It is filed as ADME, cell-based. In outline: as §2
Series [6] has as its system MCF7. In words: Selectivity ratio of IC50 for human MCF7 cells expressing low level of folate receptor to IC50 for human KB cells overexpressing folate receptor. It is filed as functional. The procedure, abridged:
as §1

Series [7] has as its system KB. The experiment in a line: Photocytotoxicity against human KB cells overexpressing folate receptor assessed as cell viability incubated for 24 hrs followed by halogen light illumination measured after 20 mins by MTT assay. It is filed as functional, cell-based. In outline: as §1
The test system of series [8] is KB. The experiment in a line: Cytotoxicity against human KB cells overexpressing folate receptor assessed as cell viability at 80 uM after 24 hrs by MTT assay in absence of halogen light. It is filed as cell-based.
Series [9] relates to KB. The experiment in a line: Cellular uptake in human KB cells overexpressing folate receptor at 1 uM after 24 hrs by bright field microscopy-based fluorescence assay. The format is ADME, cell-based. In outline:
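About 2 × 10^5 KB cells grown overnight on coverslips, then exposed to conjugate (1.0 μM) in folic acid free medium for 24 h at 37 °C. PBS rinse; confocal imaging with 633 nm He-Ne excitation and emission collected at 650−750 nm. Mean intracellular fluorescence taken over 50 cells per sample, reported as mean ± SD.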

Series [10] is described as follows: Ratio of cellular uptake in human KB cells to human MCF7 cells at 5 uM after 24 hrs. The format is ADME, cell-based. Particulars: mcf7, 24 h. In outline:
(§3)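 KB or MCF-7 cells (about 2 × 10^5 on coverslips, overnight at 37 °C, 5% CO2) incubated 24 h with 5.0 μM conjugate in folic acid free medium. PBS rinse; inverted microscope with 630 nm excitation, emission collected above 660 nm. Mean intracellular fluorescence from 24 cells per sample (mean ± SD), compared between the two lines.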

Series [11] in a line: Cellular uptake in mitochondria of human KB cells overexpressing folate receptor at 1 uM after 24 hrs by mito-tracker green FM-based confocal microscopic analysis. It is filed as ADME. The procedure, abridged:
as §2

Series [12] concerns MCF7. In words: Cellular uptake in human MCF7 cells expressing low level of folate receptor at 5 uM after 24 hrs by bright field microscopy-based fluorescence assay. The format is ADME, cell-based. Particulars: mcf7, 24 h. In outline: as §3
Series [13] relates to KB. In words: Photocytotoxicity against human KB cells overexpressing folate receptor assessed as cell viability at IC50 incubated for 24 hrs followed by halogen light illumination measured after 20 mins by MTT assay in presence of free folic acid. The format is functional.
For series [14], the system named is KB. In words: Cellular uptake in human KB cells overexpressing folate receptor at 5 uM after 24 hrs by bright field microscopy-based fluorescence assay. It is filed as ADME, cell-based. In outline:
as §3

Regarding `COCCOCCOCCOc1ccc(/C=C/C2=[N+]3C(=C(c4ccc(OCCOCCOCCOCc5cn(CCOCCOCCNC(=O)CC[C@H](NC(=O)c6ccc(NCc7cnc8nc(N)[nH]c(=O)c8n7)cc6)C(=O)O)nn5)cc4)c4c(C)c(I)c(/C=C/c5ccc(OCCOCCOCCOC)cc5)n4[B-]3(F)F)C(C)=C2I)cc1`, the IC50 (commonly the concentration needed to halve the response being measured) was determined as 1000 nM with MCF7 [1] and 180 nM with KB [7]. The Drug uptake result (in series [2]; in series [5]; in the series with KB [9]) was “Active” each time. For the same compound, the Activity entry in [3] is “Active”; in the series with MCF7 [4], “Non-toxic”; in the series with KB [8], “Non-toxic”. Besides, the “Ratio IC50” value with MCF7 [6] is 6.

Regarding `Nc1nc(=O)c2nc(CNc3ccc(C(=O)N[C@@H](CCC(=O)O)C(=O)O)cc3)cnc2[nH]1` [FOLIC ACID], the IC50 in the series with KB [7] worked out at 500 nM.

With `C#CCOCCOCCOCCOc1ccc(C2=C3C(C)=C(I)C(/C=C/c4ccc(OCCOCCOCCOC)cc4)=[N+]3[B-](F)(F)n3c(/C=C/c4ccc(OCCOCCOCCOC)cc4)c(I)c(C)c32)cc1`, the IC50 was 60 nM in the series on MCF7 [1] and 20 nM in the series with KB [7]. In the series on MCF7 [6], the “Ratio IC50” value was determined as 3.

On to `COCCOCCOCCOc1ccc(/C=C/C2=[N+]3C(=C(c4ccc(OCc5cn(CCOCCOCCNC(=O)CC[C@H](NC(=O)c6ccc(NCc7cnc8nc(N)[nH]c(=O)c8n7)cc6)C(=O)O)nn5)cc4)c4c(C)c(I)c(/C=C/c5ccc(OCCOCCOCCOC)cc5)n4[B-]3(F)F)C(C)=C2I)cc1`, for which, in series [10], the Ratio is 5. Besides, the Drug uptake entry is given as “Not Active” in [11]; “Not Active” in the series on MCF7 [12]; “Active” in series [2]; “Active” in series [5]; “Active” in the series on KB [14]; “Active” with KB [9]. Also, the results for the IC50 in the series on MCF7 [1] and in the series with KB [7] were 2560 nM and 60 nM, respectively. Also, the Activity result is listed as “Active” in series [3], “Non-toxic” in the series on MCF7 [4], 94% with KB [13] and “Non-toxic” with KB [8]. Besides, the “Ratio IC50” value in the series with MCF7 [6] came to 43.
